Data from PubChem BioAssay.
Inconclusive results are not listed.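 Rule for the calls, unless noted: active = inhibition over a set limit, the all-compound mean plus 3 SD, in both replicate runs; inconclusive = over that limit in just one replicate run; inactive = at or under that limit in both runs.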

Assays:
[1] = OD615 S. cerevisiae growth inhibition, permissive medium, pilot counter-assay, permissive growth control for S. cerevisiae lifespan shortening project (AID 705;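 active = growth inhibition above 25% in both replicates, a cutoff set 3 SD above the mean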); details: OD615, 24 h, at 10 µM, hits give high values
In short: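 Material: engineered DeaD yeast; compound dosing: one dose 10 µM, DMSO 0.25% final; measure: yeast growth inhibition indicated by reduced 24 h OD615; detection: OD615 turbidity read; incubation: cells pre-grown 4 h, then 24 h compound exposure, 30 °C humidified; medium: permissive synthetic complete medium with raffinose and galactose carbon sources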

[2] = Restrictive medium S. cerevisiae growth inhibition, OD615, pilot screen of yeast lifespan reduction project, restrictive growth control (AID 706;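 active = growth inhibition above a set limit, 3 SD over mean compound inhibition, in both replicates, cut at about 43% in these data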;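 note: modified DeaD lifespan yeast strain shifted to restrictive glucose medium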); details: OD615, 48 h, at 10 µM, hits give high values
In short: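 material = engineered S. cerevisiae DeaD strain | medium = glucose-based CSMM-D restrictive medium | times = 4 h pre-incubation, 48 h exposure at 30 °C | technique = OD615 absorbance reading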

[3] = viability gain of MRP-1-high H69AR cells under doxorubicin, pilot screen, MRP-1 activator project, CellTiter-Glo, duplicate (AID 807;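 active = viability increase at or above a cutoff of the median across tested compounds plus 3 SD, cut at about 8.5% in these data, passing the limit was not always enough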;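 note: compound pretreatment 18-22 h then 72 h combined with doxorubicin; 0% = doxorubicin alone and 100% = vehicle without doxorubicin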); details: H69AR viability with doxorubicin, CellTiter-Glo luminescence; at 10 µM; hits give high values
[4] = growth suppression of beta-catenin knockout HCT116, pilot screen, human colon tumor cells (AID 823;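 active = cell viability at or below a set limit in both duplicate runs, the limit being the all-compound median minus 4 SD, cut at about 23% in these data, passing the limit was not always enough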;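 note: 0% = wells killed by 20 µM Hyamine and 100% = untreated DMSO cell wells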); details: CellTiter-Glo, 60 h, at 10 µM, hits give low values
[5] = growth suppression of PTEN-deleted HCT116, pilot screen, cell-based, HCT116 clonal line, CellTiter-Glo (AID 824;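 active = viability at or below 27.92% in each of two runs, the all-compound median minus 4 SD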;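 note: 0% = 20 µM Hyamine control and 100% = vehicle cell control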); details: 60 h, at 10 µM, hits give low values
[6] = inhibitors of the yeast RAM network, pilot screen, dse1pr::URA3 reporter, 5-FOA selection (AID 869);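 note: 0% = DMSO wells with no growth and 100% = 10 µM 1-NA-PP1 with full growth; RAM network block rescues cells from 5-FOA so hits raise OD615 growth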; details: S. cerevisiae dse1pr::URA3 5-FOA growth, OD615, 2 d; at 10 µM; hits give high values; strain carries analog-sensitive mutant Cbk1 kinase
[7] = RAM signaling pathway blockade in yeast – S. cerevisiae, Pdr1DBD-CYC8 efflux-inhibited sensitized strain, primary screen (AID 1298;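 active = RAM network inhibition above 8.4% in each of two replicates, 3 SD over the compound average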;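 note: 0% = DMSO untreated cells without growth and 100% = 10 µM 1-NA-PP1 full growth; higher means more yeast growth rescued from 5-FOA killing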); details: S. cerevisiae cbk1-as DSE1-URA3 strain, 5-FOA growth OD615, 2 d; at 50 µM; hits give high values

Cn1c(=O)oc2cc(S(=O)(=O)NC(Cc3ccccc3)C(=O)N3CCCCC3)ccc21 (centres undefined)
inactive: growth inhibition [1] -6.13% | growth inhibition [2] -11.9% | viability increase [3] -2.55% | viability [4] 109% | viability [5] 98.6% | inhibition [6] 2.8% | RAM network inhibition [7] 2.02%

COc1ccc(C2(CNC(C)=O)CCOCC2)cc1OC
inactive: growth inhibition [1] -14.1% | growth inhibition [2] -2.29% | viability increase [3] 1.21% | viability [4] 103% | viability [5] 97.8% | inhibition [6] 2.54% | RAM network inhibition [7] -0.32%

Cc1cc(NC(=O)c2cc(CC(C)C)on2)no1
inactive: growth inhibition [1] -5.71% | growth inhibition [2] -12.5% | viability increase [3] -1.75% | viability [4] 106% | viability [5] 94.5% | inhibition [6] 0.67% | RAM network inhibition [7] 6.04%

COc1ccc(C(=O)Nc2nncs2)cc1S(=O)(=O)N1CC(c2ccccc2)CC1=O (centres undefined)
inactive: growth inhibition [1] -12.7% | growth inhibition [2] 18% | viability increase [3] 0.31% | viability [4] 101% | viability [5] 87% | inhibition [6] 0.92% | RAM network inhibition [7] 3.31%

CCCNC(=O)Nc1cc(OCC)c(N2CCOCC2)cc1OCC
inactive: growth inhibition [1] -0.41% | growth inhibition [2] 6.55% | viability increase [3] -1.37% | viability [4] 99.6% | viability [5] 105% | inhibition [6] 1.57% | RAM network inhibition [7] 0.87%

COc1ccccc1N1CCN(C(=O)c2ccc(Br)s2)CC1
inactive: growth inhibition [1] -10.4% | growth inhibition [2] -6.29% | viability increase [3] -1.58% | viability [4] 87% | viability [5] 91.1% | inhibition [6] 1.69% | RAM network inhibition [7] 6.83%

CC1=C(C(=O)OC(C)C)C(c2cccs2)n2ncnc2N1 (centres undefined)
inactive: growth inhibition [1] -1.96% | growth inhibition [2] 7.93% | viability increase [3] -1.21% | viability [4] 101% | viability [5] 96.2% | inhibition [6] 0.955% | RAM network inhibition [7] 2.09%

COc1ccc(N2C(=O)CC(NCc3cccc(F)c3)C2=O)cc1 (centres undefined)
inactive: growth inhibition [1] -6.89% | growth inhibition [2] -3.85% | viability increase [3] -0.75% | viability [4] 99.3% | viability [5] 98% | inhibition [6] 0.82% | RAM network inhibition [7] 5.38%

COCCCNc1ncnc2nc[nH]c12
inactive: growth inhibition [1] 4.6% | growth inhibition [2] -1.01% | viability increase [3] 1.43% | viability [4] 104% | viability [5] 104% | inhibition [6] 0.885% | RAM network inhibition [7] 1.74%

O=C(NCC(c1cccnc1)N1CCN(c2ccccc2F)CC1)c1ccccc1 (centres undefined)
inactive: growth inhibition [1] -9.54% | growth inhibition [2] -2.34% | viability increase [3] -4.21% | viability [4] 88.5% | viability [5] 82.4% | inhibition [6] 1.75% | RAM network inhibition [7] 1.21%

Cc1cnc(C(=O)OCC(=O)Nc2cc(Cl)cc(Cl)c2)cn1
inactive: growth inhibition [1] -14.2% | growth inhibition [2] -9.38% | viability increase [3] -5.97% | viability [4] 96.7% | viability [5] 88.5% | inhibition [6] 1.13% | RAM network inhibition [7] 5.88%

c1ccc(CNc2nc3ccccc3[nH]2)cc1
inactive: growth inhibition [1] -4.7% | growth inhibition [2] 2.9% | viability increase [3] -5.29% | viability [4] 75.8% | viability [5] 80.7% | inhibition [6] 1.3% | RAM network inhibition [7] 0.44%

CCOC(=O)N1CCN(c2ccc3nnnn3n2)CC1
inactive: growth inhibition [1] -4.75% | growth inhibition [2] 1.97% | viability increase [3] 0.77% | viability [4] 101% | viability [5] 101% | inhibition [6] 0.275% | RAM network inhibition [7] 0.43%

CCCc1cc(C(=O)Nc2cc(Br)ccc2O)no1
inactive: growth inhibition [1] -4.99% | growth inhibition [2] -3.92% | viability increase [3] -4.83% | viability [4] 89% | viability [5] 88.1% | inhibition [6] 2.76% | RAM network inhibition [7] 5.97%

O=C(C1CC1)N1CCCN(C(=O)C2CC2)CC1
inactive: growth inhibition [1] 2.42% | growth inhibition [2] -1.38% | viability increase [3] -1.86% | viability [4] 98.8% | viability [5] 97.1% | inhibition [6] 2.03% | RAM network inhibition [7] 4.69%

O=C(CSc1ccccc1)NCc1cccnc1
inactive: growth inhibition [1] -4.86% | growth inhibition [2] -3.68% | viability increase [3] -1.64% | viability [4] 99.5% | viability [5] 97% | inhibition [6] 0.995% | RAM network inhibition [7] 0.53%

O=C(CCc1nc2ccccc2[nH]1)N1CCc2ccccc2C1
inactive: growth inhibition [1] -11.6% | growth inhibition [2] -12.5% | viability increase [3] -1.86% | viability [4] 104% | viability [5] 94.8% | inhibition [6] 0.94% | RAM network inhibition [7] 1.76%

CCn1c(CNC(=O)c2ccc(OC)cc2)nnc1SC
inactive: growth inhibition [1] -3.98% | growth inhibition [2] 3.58% | viability increase [3] -1.74% | viability [4] 90.6% | viability [5] 91.9% | inhibition [6] 1.44% | RAM network inhibition [7] 4.37%

O=c1cc(CSc2nnc(-c3ccccc3)o2)c2ccccc2[nH]1
inactive: growth inhibition [1] -4.87% | growth inhibition [2] -3.43% | viability increase [3] 0.91% | viability [4] 99.2% | viability [5] 102% | inhibition [6] 2.32% | RAM network inhibition [7] 6.08%

COC(=O)C1C(=O)c2c([nH]c(C(=O)OC3CCCC3C)c2C)CC1C (centres undefined)
inactive: growth inhibition [1] -4.87% | growth inhibition [2] -2.27% | viability increase [3] 3.21% | viability [4] 81.2% | viability [5] 72.7% | inhibition [6] 2.68% | RAM network inhibition [7] 3.76%

COc1ccc(-n2c(SCC(=O)Nc3nccs3)nc3c(c2=O)SC(C)C3)cc1 (centres undefined)
inactive: growth inhibition [1] -7.21% | growth inhibition [2] -3.74% | viability increase [3] -2.46% | viability [4] 97.1% | viability [5] 93% | inhibition [6] 1.56% | RAM network inhibition [7] 7.02%

COc1cccc(C2CC(c3ccc(Cl)cc3)Nc3nc(N)nn32)c1 (centres undefined)
inactive: growth inhibition [1] 4.02% | growth inhibition [2] 11.4% | viability increase [3] 3.49% | viability [4] 91.4% | viability [5] 83% | inhibition [6] 1.92% | RAM network inhibition [7] 6.11%

COc1cccc(N2C(=O)C3CCCN3C2c2ccc(Cl)cc2)c1 (centres undefined)
inactive: growth inhibition [1] 3.31% | growth inhibition [2] 17.5% | viability increase [3] -2.51% | viability [4] 95.2% | viability [5] 87% | inhibition [6] 1.21% | RAM network inhibition [7] 2.53%

CC(NC(=O)Cc1ccccc1)c1nc2ccccc2[nH]1 (centres undefined)
inactive: growth inhibition [1] -3.99% | growth inhibition [2] -1.91% | viability increase [3] -1.22% | viability [4] 108% | viability [5] 97.1% | inhibition [6] 0.08% | RAM network inhibition [7] 3.75%

CCCC(=O)NC(C)c1nc2ccccc2n1C (centres undefined)
inactive: growth inhibition [1] -18.7% | growth inhibition [2] -2.34% | viability increase [3] 2.12% | viability [4] 101% | viability [5] 102% | inhibition [6] 1.45% | RAM network inhibition [7] 1.79%

Cc1cc(C(=O)NC2CCCC2)on1
inactive: growth inhibition [1] -11.8% | growth inhibition [2] -21.1% | viability increase [3] 0.32% | viability [4] 107% | viability [5] 102% | inhibition [6] 1.71% | RAM network inhibition [7] 1.5%

CCC1Oc2ccc(C)cc2N(CC(=O)N2CCN(c3ccc(F)cc3)CC2)C1=O (centres undefined)
inactive: growth inhibition [1] 5.46% | growth inhibition [2] 11.1% | viability increase [3] -3.35% | viability [4] 90% | viability [5] 83.5% | inhibition [6] -0.495% | RAM network inhibition [7] -0.06%

O=C1c2oc3ccccc3c(=O)c2C(c2cccc(O)c2)N1CCCN1CCOCC1 (centres undefined)
inactive: growth inhibition [1] -8.79% | growth inhibition [2] -7.73% | viability increase [3] -0.83% | viability [4] 102% | viability [5] 102% | inhibition [6] 0.37% | RAM network inhibition [7] 2.79%

Cc1c(NC(=O)c2ccc3c(c2)OCO3)c(=O)n(-c2ccccc2)n1C
inactive: growth inhibition [1] -8.08% | growth inhibition [2] -23.4% | viability increase [3] -0.33% | viability [4] 104% | viability [5] 101% | inhibition [6] 0.345% | RAM network inhibition [7] 2.71%

OC(COc1ccccc1Cl)CN1CCN(CC(O)COc2ccccc2Cl)CC1 (centres undefined)
inactive: growth inhibition [1] 3.62% | growth inhibition [2] -11.8% | viability increase [3] -5.92% | viability [4] 73.3% | viability [5] 81.9% | inhibition [6] 0.495% | RAM network inhibition [7] 3.13%

CCCOc1ccc(C(=O)NCCC(=O)NCCCC(=O)OCC)cc1
inactive: growth inhibition [1] -14.6% | growth inhibition [2] -20.7% | viability increase [3] 0.2% | viability [4] 91.8% | viability [5] 104% | inhibition [6] 1.34% | RAM network inhibition [7] 0.47%

CCn1c(C(C)NC(C)=O)nc2ccccc21 (centres undefined)
inactive: growth inhibition [1] -13.6% | growth inhibition [2] -5.8% | viability increase [3] 0.8% | viability [4] 112% | viability [5] 106% | inhibition [6] 2.2% | RAM network inhibition [7] 3.48%

O=c1oc2ccccc2n1Cc1ccccc1Cl
inactive: growth inhibition [1] -1.38% | growth inhibition [2] 8.91% | viability increase [3] -0.37% | viability [4] 97.1% | viability [5] 99.5% | inhibition [6] 1.56% | RAM network inhibition [7] 0.31%

CCOc1ccc(C(=O)Nn2cnnc2)cc1
inactive: growth inhibition [1] -3.16% | growth inhibition [2] -5.59% | viability increase [3] 0.25% | viability [4] 104% | viability [5] 103% | inhibition [6] 0.895% | RAM network inhibition [7] 1.85%

Cn1c(=O)c2nc(-c3ccc(Cl)cc3Cl)oc2c2ccccc21
inactive: growth inhibition [1] -12.5% | growth inhibition [2] -0.105% | viability increase [3] -3.1% | viability [4] 81.1% | viability [5] 77.6% | inhibition [6] 2.31% | RAM network inhibition [7] 3.74%

O=c1cc(N2CCOCC2)[nH]c(=O)n1Cc1ccc(F)cc1
inactive: growth inhibition [1] 5.3% | growth inhibition [2] -2.77% | viability increase [3] 0.52% | viability [4] 95.3% | viability [5] 99.1% | inhibition [6] 1.04% | RAM network inhibition [7] -0.98%

CCCN(CCC)CCCNC(=O)c1cc2c(=O)n(C)c3ccccc3c2n1C
inactive: growth inhibition [1] -3.03% | growth inhibition [2] -4.35% | viability increase [3] -6.97% | viability [4] 72.5% | viability [5] 77.1% | inhibition [6] 1.22% | RAM network inhibition [7] 3.47%
